According to ChEMBL document CHEMBL3352313 (J Med Chem, 2014):
pEC50: −log10 of the molar value.

Experiments:
[1] = Elimination half life in Sprague-Dawley rat 1 mg/kg, iv administered as single dose by LC/MS/MS utilizing electrospray ionization method; format: ADME, organism-based; parameters: dose 1 mg/kg, route intravenous; conditions: in vivo, read-out: beta t1/2
Homo sapiens = species: Homo sapiens; assay: Selectivity index, ratio of EC50 for human muscarinic acetylcholine receptor subtype 3 to EC50 for human muscarinic acetylcholine receptor subtype 5
[2] = biological target: T1, Muscarinic acetylcholine receptor M1 (Rattus norvegicus, UniProt P08482); assay: Activity at rat muscarinic acetylcholine receptor subtype 1 expressed in CHO cells by calcium mobilization assay; format: functional, cell-based
T1 sequence (P08482 whole entry): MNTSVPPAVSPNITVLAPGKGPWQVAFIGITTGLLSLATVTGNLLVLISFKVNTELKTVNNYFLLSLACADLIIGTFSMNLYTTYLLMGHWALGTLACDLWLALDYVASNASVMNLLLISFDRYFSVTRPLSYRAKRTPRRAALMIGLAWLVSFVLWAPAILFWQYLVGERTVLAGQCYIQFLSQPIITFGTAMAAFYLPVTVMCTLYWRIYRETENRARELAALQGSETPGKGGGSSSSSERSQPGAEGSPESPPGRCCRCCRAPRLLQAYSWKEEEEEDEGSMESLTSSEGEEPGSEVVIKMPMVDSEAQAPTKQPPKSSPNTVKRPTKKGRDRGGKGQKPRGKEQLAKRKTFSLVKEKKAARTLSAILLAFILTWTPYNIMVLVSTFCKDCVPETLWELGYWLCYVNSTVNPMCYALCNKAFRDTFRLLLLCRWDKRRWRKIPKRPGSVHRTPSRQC
Procedure, shortened: (§1)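 Muscarinic subtype selectivity by fluorescence calcium mobilization in highly expressing CHO lines with similar receptor levels; Gi/o-coupled M2 and M4 cells co-transfected with chimeric Gqi5 to couple to Ca2+ mobilization. Read-outs are PAM EC50 and ACh max response. Mean ± SEM of at least three independent determinations.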

[3] = Fraction unbound in rat brain at 5 uM incubated for 4 hrs at 37 degC by equilibrium dialysis based LC/MS/MS analysis; format: ADME, tissue-based
Procedure, shortened: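 Fraction unbound measured in rat and human plasma and in rat brain homogenate.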

[4] = biological target: T2, Muscarinic acetylcholine receptor M5 (Homo sapiens) (UniProt P08912); assay: Positive allosteric modulator activity at human muscarinic acetylcholine receptor subtype 5 expressed in CHO cell membranes assessed as fold shift in acetylcholine binding affinity by [3H]NMS binding based scintillation counting method
T2 sequence (whole entry): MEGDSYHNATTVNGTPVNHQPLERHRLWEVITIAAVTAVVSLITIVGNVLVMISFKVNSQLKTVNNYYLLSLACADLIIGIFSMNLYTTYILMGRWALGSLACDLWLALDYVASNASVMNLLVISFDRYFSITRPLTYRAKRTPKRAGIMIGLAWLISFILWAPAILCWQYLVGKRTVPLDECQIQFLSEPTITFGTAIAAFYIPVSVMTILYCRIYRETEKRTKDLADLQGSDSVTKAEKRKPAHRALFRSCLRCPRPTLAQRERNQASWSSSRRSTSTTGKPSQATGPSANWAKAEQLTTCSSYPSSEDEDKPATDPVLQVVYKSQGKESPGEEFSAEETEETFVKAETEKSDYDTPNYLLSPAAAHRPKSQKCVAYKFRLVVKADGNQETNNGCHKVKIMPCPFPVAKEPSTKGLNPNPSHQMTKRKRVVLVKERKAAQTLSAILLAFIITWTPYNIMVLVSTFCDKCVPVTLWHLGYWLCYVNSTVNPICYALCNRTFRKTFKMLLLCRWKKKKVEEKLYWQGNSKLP

[5] = biological target: T2, Muscarinic acetylcholine receptor M5 (Homo sapiens); assay: Displacement of [3H]NMS from human muscarinic acetylcholine receptor subtype 5 expressed in CHO cell membranes assessed as radioligand binding level by scintillation counting method
[6] = biological target: T3, Muscarinic acetylcholine receptor M2 (Rattus norvegicus, UniProt P10980); assay: Activity at rat muscarinic acetylcholine receptor subtype 2 expressed in CHO cells co-transfected with chimeric Gqi5 by calcium mobilization assay; format: functional, cell-based; procedure, shortened: as §1
T3 sequence (P10980 whole entry): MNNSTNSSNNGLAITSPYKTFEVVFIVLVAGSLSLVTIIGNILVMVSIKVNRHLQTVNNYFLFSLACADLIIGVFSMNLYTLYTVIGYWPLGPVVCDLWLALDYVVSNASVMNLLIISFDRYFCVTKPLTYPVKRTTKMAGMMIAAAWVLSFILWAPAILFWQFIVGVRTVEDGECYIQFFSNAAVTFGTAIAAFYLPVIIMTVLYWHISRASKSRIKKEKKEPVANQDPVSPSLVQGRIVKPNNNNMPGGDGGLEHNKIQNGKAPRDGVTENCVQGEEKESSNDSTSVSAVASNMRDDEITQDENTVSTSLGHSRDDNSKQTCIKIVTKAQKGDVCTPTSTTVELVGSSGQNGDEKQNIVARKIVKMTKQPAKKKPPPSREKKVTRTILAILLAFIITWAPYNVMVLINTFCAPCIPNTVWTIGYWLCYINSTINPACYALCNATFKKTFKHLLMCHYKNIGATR

CCN(Cc1ccccc1C(F)(F)F)C(=O)C1CCN(S(=O)(=O)c2ccc3[nH]ncc3c2)CC1
half-life [1]: 22 min
Ratio EC50 (Homo sapiens): > 10
pEC50 [2]: 5.70
Fu [3]: 0.011
fold change (FC) [4]: 15
%max [5]: 97.1%
pEC50 [6]: < 4.52
